Legend:
Format in all cases: functional
[1] = tested on: Mycobacterium tuberculosis; assay: Antitubercular activity against multi-drug resistant Mycobacterium tuberculosis after 21 days by BACTEC MGIT 960 method; conditions: 504 h
Procedure, shortened: (§1)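 Compounds dissolved in 100% methanol (10 mg/mL stock), sonicated, filter-sterilised, diluted in sterile water; twofold serial dilutions, working range 8 to 0.125 µg/mL. Strains grown in Middlebrook 7H9 + OADC at 37 °C; inoculum adjusted to McFarland 1, diluted tenfold to 10^5 CFU/mL into MGIT tubes. Drug-free control received a 1:100 inoculum. MIC is the lowest dilution negative when the control turns positive. Triplicate.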

[2] = tested on: Mycobacterium tuberculosis; assay: Antitubercular activity against extensively drug-resistant Mycobacterium tuberculosis after 21 days by BACTEC MGIT 960 method; conditions: 504 h; procedure, shortened: as §1
[3] = tested on: Mycobacterium tuberculosis; assay: Ratio of SQ109 MIC to compound MIC for multi-drug resistant Mycobacterium tuberculosis
[4] = tested on: Mycobacterium tuberculosis; assay: Ratio of SQ109 MIC to compound MIC for extensively drug-resistant Mycobacterium tuberculosis

CC(C)=CCC/C(C)=C/CNCCNC1C2CC3CC(C2)CC1C3.Cl.Cl (stereo not drawn)
MIC [1]: 2 µg/mL | MIC [2]: 4 µg/mL

CC(C)=CCC/C(C)=C/CNC(=O)CN1[C@H]2C3C4CC5C6C4C2C6[C@@]1(O)C53 (mixture of isomers)
MIC [1]: 4 µg/mL | MIC [2]: 8 µg/mL

CC(C)=CCC/C(C)=C/CNCC(=O)N[C@]12O[C@H]3C4C5CC(C6C5C3C61)C42 (mixture of isomers)
MIC [1]: 4 µg/mL | MIC [2]: 8 µg/mL

CC(C)=CCC/C(C)=C/CNCCN[C@@H]1C2C3CC4C5C3CC2C5C41.Cl.Cl (mixture of isomers)
MIC [1]: 4 µg/mL | MIC [2]: 8 µg/mL

CC(C)=CCC/C(C)=C/CNCCN[C@]12O[C@H]3C4C5CC(C6C5C3C61)C42.Cl.Cl (mixture of isomers)
MIC [1]: 2 µg/mL | MIC [2]: 4 µg/mL

CC(C)=CCC/C(C)=C/CNCCN[C@@H]1C2C3CC4C5C3C1C5[C@@H](O)C42.Cl.Cl (mixture of isomers)
MIC [1]: 2 µg/mL | MIC [2]: 4 µg/mL

CC(C)=CCC/C(C)=C/CNCCN1[C@H]2C3C4CC5C6C4C2C6[C@@]1(O)C53.Cl.Cl (mixture of isomers)
MIC [1]: 2 µg/mL | MIC [2]: 4 µg/mL

CC(C)=CCC/C(C)=C/CNCCNC1C2C3CC4C5CC(C42)C1C53.Cl.Cl (racemic)
MIC [1]: 1 µg/mL | MIC [2]: 2 µg/mL | Ratio [3]: 2 | Ratio [4]: 2

— ChEMBL document CHEMBL2040749, “Novel polycyclic 'cage'-1,2-diamines as potential anti-tuberculosis agents” (2012)
